Experiment [1] addresses T1, Adenosine receptor A2b (Homo sapiens) (UniProt P29275).
T1 sequence (whole entry): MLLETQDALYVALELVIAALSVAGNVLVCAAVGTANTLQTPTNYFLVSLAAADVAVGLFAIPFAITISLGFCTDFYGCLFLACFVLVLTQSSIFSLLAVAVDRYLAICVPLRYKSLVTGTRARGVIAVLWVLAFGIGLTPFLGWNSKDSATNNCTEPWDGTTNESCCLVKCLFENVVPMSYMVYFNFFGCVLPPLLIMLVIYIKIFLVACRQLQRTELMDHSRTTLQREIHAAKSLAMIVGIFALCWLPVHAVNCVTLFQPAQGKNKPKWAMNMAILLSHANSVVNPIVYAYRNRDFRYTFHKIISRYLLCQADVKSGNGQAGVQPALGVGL
Briefly: Displacement of [3H]MRS-1754 from human adenosine A2B receptor expressed in HEK293 cell membranes at 1 uM after 90 mins relative to control. The essentials:
(§1)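 Membranes from HEK-293 cells stably transfected with human receptor, pre-treated with adenosine deaminase. Radioligands: 1 nM [3H]DPCPX (A1), 1 nM [3H]ZM241385 (A2A), 1.6 nM [3H]MRS-1754 (A2B), 2 nM [3H]HEMADO (A3). Buffers: Tris pH 7.4 (A1, A2A, A3) or pH 6.5 (A2B), with ADA. Incubated 90 min at room temperature, then filtered. Nonspecific binding defined with 100 µM NECA. Ki from 8 concentrations run in triplicate.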

For the next experiment, the target named is Adenosine receptor A2a (Homo sapiens, UniProt P29274). Briefly: Displacement of [3H]ZM241385 from human adenosine A2A receptor expressed in HEK293 cell membranes at 1 uM after 90 mins relative to control. The essentials: as §1
A further experiment has as its target T2, Adenosine receptor A3 (Homo sapiens, UniProt P0DMS8).
T2 sequence (P0DMS8 whole entry): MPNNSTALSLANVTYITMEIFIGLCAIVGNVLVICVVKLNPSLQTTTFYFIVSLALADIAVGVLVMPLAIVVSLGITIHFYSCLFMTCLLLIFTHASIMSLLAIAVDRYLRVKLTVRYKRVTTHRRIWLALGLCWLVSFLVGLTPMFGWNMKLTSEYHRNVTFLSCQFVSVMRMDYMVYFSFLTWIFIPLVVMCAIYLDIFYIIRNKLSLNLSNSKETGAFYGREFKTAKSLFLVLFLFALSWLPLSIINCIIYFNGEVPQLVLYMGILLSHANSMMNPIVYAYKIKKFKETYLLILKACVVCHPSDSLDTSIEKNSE
Briefly: Displacement of [3H]HEMADO from human adenosine A3 receptor expressed in HEK293 cell membranes after 90 mins. The method, boiled down: as §1
On the technique in general: Loss of bound radioactivity is the signal in a displacement assay; it reports binding, not function.

For experiment [2], the system named is Rattus norvegicus. Kind of experiment: Natriuretic activity in Wistar rat at 0.1 mg/kg, po via gavage measured after 4 hrs. Type of experiment: functional, organism-based. The essentials: (§2)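 Male Wistar rats (250-300 g, n = 6) dosed orally at 5 mL/kg. Vehicles: DMAC 5%/NaOH/saline, or NMP 10%/PEG-400 20%/saline pH 12.0. Rats were then kept singly in metabolic cages without food or water for 4 h. Urine volume, Na+ and K+ were measured with a biochemistry analyser.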

Experiment [3] has as its system Rattus norvegicus. Briefly: Diuretic activity in Wistar rat at 0.1 mg/kg, po via gavage measured after 4 hrs. Type of experiment: functional, organism-based. The essentials:
as §2

For experiment [4], the target named is T3, Adenosine receptor A1 (Homo sapiens, UniProt P30542).
T3 sequence (P30542 whole entry): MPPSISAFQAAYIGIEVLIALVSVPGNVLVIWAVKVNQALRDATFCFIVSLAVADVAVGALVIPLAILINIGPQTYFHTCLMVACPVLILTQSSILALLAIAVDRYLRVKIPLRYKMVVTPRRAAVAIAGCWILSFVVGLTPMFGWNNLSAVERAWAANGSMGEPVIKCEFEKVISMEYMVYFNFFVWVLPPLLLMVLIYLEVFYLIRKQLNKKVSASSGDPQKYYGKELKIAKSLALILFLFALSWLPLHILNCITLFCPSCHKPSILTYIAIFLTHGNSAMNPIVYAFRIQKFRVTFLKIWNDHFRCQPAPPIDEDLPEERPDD
Briefly: Displacement of [3H]DPCPX from human adenosine A1 receptor expressed in HEK293 cell membranes after 90 mins.

The target in experiment [5] is T4, Adenosine receptor A3 (Homo sapiens) (UniProt P0DMS8).
T4 sequence (whole entry): T2 sequence (P0DMS8 whole entry)
Briefly: Displacement of [3H]HEMADO from human adenosine A3 receptor expressed in HEK293 cell membranes at 1 uM after 90 mins relative to control. The essentials: as §1

The target of experiment [6] is T3, Adenosine receptor A1. Kind of experiment: Antagonist activity at human adenosine A1 receptor expressed in HEK293 cells assessed as reduction in CPA-mediated inhibition of forskolin-stimulated cAMP level preincubated for 15 mins followed by CPA treatment for 15 mins and subsequent addition of forskolin measured after 30 mins by HTRF assay. Type of experiment: functional, cell-based. Background: cAMP levels reflect the balance of adenylyl cyclase and phosphodiesterase activity.

Experiment [7] concerns the target T5, Adenosine receptor A1 (Homo sapiens) (UniProt P30542).
T5 sequence (whole entry): T3 sequence (P30542 whole entry)
Briefly: Displacement of [3H]DPCPX from human adenosine A1 receptor expressed in HEK293 cell membranes at 1 uM after 90 mins relative to control. The method, boiled down:
as §1

pIC50, pKi: −log10 of the molar value. Active and inactive are the calls of the source. No cut-off for these calls is given here.

As usually defined, the inhibition is how much of the control response was suppressed. The low end stands for little suppression, the high end for strong suppression. The term pIC50 denotes the negative decadic logarithm of the IC50, by convention in mol/L. A lower pIC50 goes with a high IC50. A word on the pKi: it is −log10 of the Ki, conventionally taken in molar units.

Adenosine receptor A2a, sequence (P29274 whole entry): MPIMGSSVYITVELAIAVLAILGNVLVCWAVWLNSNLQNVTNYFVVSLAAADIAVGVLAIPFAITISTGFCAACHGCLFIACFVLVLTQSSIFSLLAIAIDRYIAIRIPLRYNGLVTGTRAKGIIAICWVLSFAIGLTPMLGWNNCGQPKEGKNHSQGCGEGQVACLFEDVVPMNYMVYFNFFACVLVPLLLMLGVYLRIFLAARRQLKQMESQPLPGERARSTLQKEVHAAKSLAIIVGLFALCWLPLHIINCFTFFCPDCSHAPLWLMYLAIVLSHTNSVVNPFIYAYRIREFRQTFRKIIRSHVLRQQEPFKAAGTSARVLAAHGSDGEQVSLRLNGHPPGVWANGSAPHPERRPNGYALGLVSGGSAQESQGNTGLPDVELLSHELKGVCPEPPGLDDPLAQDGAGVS

Turning to `CCCn1c(Oc2cccc(OC)c2)nc2nc(C3CCCC3)[nH]c2c1=O`, the inhibition worked out at 70% in experiment [1] and 36% at Adenosine receptor A2a. The compound also showed a negative logarithm of the IC50 (pIC50) at Adenosine receptor A3 of 6.37.

In the case of `CCCn1c(=O)c2nc(C34CC5CC(CC3C5)C4)[nH]c2n(CCC)c1=O`, the outcome in the experiment on Rattus norvegicus [2] and in the experiment with Rattus norvegicus [3] was Active.

For `CCCn1c(Oc2cccc(C(F)(F)F)c2)nc2nc(C3CCCC3)[nH]c2c1=O`, the pKi at Adenosine receptor A1 [4] is 7.72; on Adenosine receptor A1 [6] it was 8.23. In addition, the figures for the inhibition (in [5]; in experiment [1]; at Adenosine receptor A2a) were 35%, 0% and 34%, respectively.

With `CCCn1c(-c2cccc(C(F)(F)F)c2)nc2nc(C3CCCC3)[nH]c2c1=O`, the inhibition in [7] worked out at 100%; in experiment [5] it was 0%; in experiment [1], 14%; on Adenosine receptor A2a, 0%. Besides, the pKi on Adenosine receptor A1 [6] was 7.92.

As to `CCCn1c(NCc2ccc(C(=O)O)cc2)nc2nc(C3CCCC3)[nH]c2c1=O`, the inhibition in [7] worked out at 54%; in experiment [1], 16%; at Adenosine receptor A2a, 31%.

Regarding `CCCn1c(OC2CCCC2)nc2nc(C3CCCC3)[nH]c2c1=O`, the pKi was 7.85 at Adenosine receptor A1 [4] and 7.89 at Adenosine receptor A1 [6]. Also, the inhibition stood at 79% in [5], 92% in experiment [1] and 85% on Adenosine receptor A2a.

Regarding `CCCn1c(NCC(=O)O)nc2nc(C3CCCC3)[nH]c2c1=O`, the inhibition in [7] was 72%; in experiment [5] it was 0%; in experiment [1], 9%; at Adenosine receptor A2a it was 0%.

(Values after ChEMBL document CHEMBL3992564, “Design and synthesis of novel, potent and selective hypoxanthine analogs as adenosine A1 receptor antagonists and their biological evaluation” (Bioorg Med Chem, 2017).)
